The nature of data set [1]: Compound tested for solubility measured in 3% ethanol:water or in 3% methanol:water; NS is not soluble. It is filed as ADME. Particulars: buffer.
Data set [2] addresses Nitric oxide synthase 1 (Rattus norvegicus) (UniProt P29476). The experiment in a line: Neuronal subtype of Neuronal nitric oxide synthase (nNOS) activity tested on Rat Striatal neurones at the concentration of 10e-7 (M). An outline of the steps:
(§1)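 Rat striatal crude homogenate (supernatant after 1000g, 5 min) as nNOS source. L-[3H]-arginine to L-[3H]-citrulline conversion: 10 µM L-arginine plus 50 nM tracer, H4biopterin, FAD, 0.1 mM CaCl2, pH 7.6. Compounds added over 10 pM–1 mM. Started with NADPH (0.75 mM final), 30 min at 37 °C. Blank omits NADPH. Activity expressed as % of untreated samples. Three experiments in triplicate, four striata each.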

Data set [3] shares this target. The experiment in a line: Neuronal subtype of Neuronal nitric oxide synthase (nNOS) activity tested on Rat Striatal neurones at the concentration of 10e-3 (M). The gist of the method: as §1
The target is the same in data set [4]. Briefly: Neuronal subtype of Neuronal nitric oxide synthase (nNOS) activity tested on Rat Striatal neurones at the concentration of 10e-9 (M). The gist of the method: as §1
Data set [5] shares this target. Briefly: Neuronal subtype of Neuronal nitric oxide synthase (nNOS) activity tested on Rat Striatal neurones at the concentration of 0(M). The gist of the method: as §1
Data set [6] has the same target. The experiment in a line: Neuronal subtype of Neuronal nitric oxide synthase (nNOS) activity tested on Rat Striatal neurones at the concentration of 10e-5 (M). The gist of the method: as §1
Data set [7] has the same target. Briefly: Neuronal subtype of Neuronal nitric oxide synthase (nNOS) activity tested on Rat Striatal neurones at the concentration of 10e-11 (M). The gist of the method:
as §1

The target in a further data set is Nitric oxide synthase 1 (Rattus norvegicus, UniProt P29476). Briefly: 50% inhibitory concentration against Neuronal nitric oxide synthase (nNOS) activity. The gist of the method: as §1

The structures appear in SMILES notation. pIC50: −log10 of the molar value.

Sequence of Nitric oxide synthase 1 (Rattus norvegicus) (P29476 whole entry): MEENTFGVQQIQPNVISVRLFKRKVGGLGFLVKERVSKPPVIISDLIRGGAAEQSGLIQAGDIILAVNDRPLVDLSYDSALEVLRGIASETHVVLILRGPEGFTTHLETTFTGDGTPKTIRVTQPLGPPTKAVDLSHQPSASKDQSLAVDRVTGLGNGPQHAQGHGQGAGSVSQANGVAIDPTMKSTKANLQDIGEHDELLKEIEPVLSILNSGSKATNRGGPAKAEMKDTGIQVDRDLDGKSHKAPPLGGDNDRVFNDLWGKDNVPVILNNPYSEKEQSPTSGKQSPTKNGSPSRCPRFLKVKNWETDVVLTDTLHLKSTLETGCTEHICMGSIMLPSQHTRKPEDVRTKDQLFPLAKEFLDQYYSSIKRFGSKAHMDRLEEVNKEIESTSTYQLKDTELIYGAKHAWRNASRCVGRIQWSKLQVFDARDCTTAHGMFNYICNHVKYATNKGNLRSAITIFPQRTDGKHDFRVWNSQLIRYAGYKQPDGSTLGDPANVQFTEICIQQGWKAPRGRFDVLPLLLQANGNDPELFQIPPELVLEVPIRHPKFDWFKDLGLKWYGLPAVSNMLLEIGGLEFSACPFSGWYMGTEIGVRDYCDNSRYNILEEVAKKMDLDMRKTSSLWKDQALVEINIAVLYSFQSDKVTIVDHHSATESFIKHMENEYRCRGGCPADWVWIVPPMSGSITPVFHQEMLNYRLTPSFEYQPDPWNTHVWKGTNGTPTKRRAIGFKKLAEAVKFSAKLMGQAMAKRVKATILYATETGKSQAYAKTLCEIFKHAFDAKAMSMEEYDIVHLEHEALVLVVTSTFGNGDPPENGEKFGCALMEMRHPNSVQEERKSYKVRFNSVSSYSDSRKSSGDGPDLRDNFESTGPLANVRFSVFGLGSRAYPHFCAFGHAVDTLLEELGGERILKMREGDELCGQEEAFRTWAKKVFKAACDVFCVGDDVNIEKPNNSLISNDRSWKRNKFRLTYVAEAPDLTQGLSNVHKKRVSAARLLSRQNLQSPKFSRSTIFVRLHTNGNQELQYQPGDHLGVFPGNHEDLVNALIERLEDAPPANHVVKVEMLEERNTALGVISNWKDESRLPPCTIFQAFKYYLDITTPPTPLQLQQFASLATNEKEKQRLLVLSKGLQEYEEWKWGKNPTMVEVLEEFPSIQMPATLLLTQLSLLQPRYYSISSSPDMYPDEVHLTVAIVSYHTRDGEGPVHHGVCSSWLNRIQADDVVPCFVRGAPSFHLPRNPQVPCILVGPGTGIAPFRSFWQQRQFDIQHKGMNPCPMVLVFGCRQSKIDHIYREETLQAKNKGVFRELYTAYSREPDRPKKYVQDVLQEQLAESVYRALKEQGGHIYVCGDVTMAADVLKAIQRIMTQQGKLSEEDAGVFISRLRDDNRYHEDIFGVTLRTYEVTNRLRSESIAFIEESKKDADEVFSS
Sequence of Nitric oxide synthase 1 (P29476 whole entry): as above

For the compound `CCCC(=O)NC(CC(=O)c1cccc(OC)c1)(C(=O)OCC)C(=O)OCC`, the NS result in data set [1] is “Insoluble”.

Consider `CCOC(=O)C(CC(=O)c1cccc([N+](=O)[O-])c1)(NC(C)=O)C(=O)OCC`, for which the NS result in data set [1] is given as “Insoluble”.

With `CCOC(=O)C(CC(=O)c1cccc(OC)c1)(NC(=O)c1ccccc1)C(=O)OCC`, the NS result in data set [1] is listed as “Insoluble”.

With `COc1ccc(NCc2ccccc2)c(C(=O)CC(NC(C)=O)C(=O)O)c1` (stereo not given), the nNOS activity was determined as 100% in data set [2]; 100% in data set [3]; 101% in data set [4]; 100% in data set [5]; 98.2% in data set [6]; 101% in data set [7].

On to `CCOC(=O)C(CC(=O)c1cc(OC)ccc1N(C)C)(NC(C)=O)C(=O)OCC`, for which the NS entry in data set [1] is reported as “Insoluble”.

`CCCC(=O)NC(CC(=O)c1cc(OC)ccc1N)(C(=O)OCC)C(=O)OCC`: in data set [1], the NS result was “Insoluble”.

On to `CCCC(=O)NC(CCC(=O)c1ccccc1)(C(=O)OCC)C(=O)OCC`, for which, in data set [1], the NS result was “Insoluble”.

On to `COc1ccc(N)c(C(=O)CC(NC(C)=O)C(=O)O)c1` (stereo not given) [KYNURENIN], for which the nNOS activity came to 65.8% in data set [2]; 31.5% in data set [3]; 73.4% in data set [4]; 100% in data set [5]; 64% in data set [6]; 78.6% in data set [7]. This compound had a pIC50 on Nitric oxide synthase 1 of 4.39.

For the compound `CCOC(=O)C(CC(=O)c1cccc(OC)c1)(NC(=O)C1CCCCC1)C(=O)OCC`, the NS result in data set [1] is recorded as “Insoluble”.

As for `CCCC(=O)NC(C(=O)OCC)(C(=O)OCC)C(C)C(=O)c1ccccc1` (stereo not given), the NS result in data set [1] is reported as “Insoluble”.

`CCOC(=O)C(CC(=O)c1cc(OC)ccc1NCc1ccccc1)(NC(C)=O)C(=O)OCC`: the NS result in data set [1] was “Insoluble”.

For the compound `CCCC(=O)NC(CC(=O)c1cc(OC)ccc1N)C(=O)O` (stereo not given), the nNOS activity was 77.3% in data set [2]; 55% in data set [3]; 82.1% in data set [4]; 100% in data set [5]; 67.4% in data set [6]; 85.8% in data set [7]. For the same compound, the pIC50 on Nitric oxide synthase 1 is less than 3.00.

Regarding `COc1ccc(N(C)C)c(C(=O)CC(NC(C)=O)C(=O)O)c1` (stereo not given), the nNOS activity was 99.6% in data set [2]; 99% in data set [3]; 99.9% in data set [4]; 100% in data set [5]; 101% in data set [6]; 100% in data set [7].

In the case of `C/C=C/C(=O)NC(CC(=O)c1cccc(OC)c1)(C(=O)OCC)C(=O)OCC`, the NS result in data set [1] is listed as “Insoluble”.

On to `COc1cccc(C(=O)CC(NC(C)=O)C(=O)O)c1` (stereo not given), for which the nNOS activity in data set [2] was 87.2%; in data set [3], 95.7%; in data set [4], 100%; in data set [5] it was 100%; in data set [6], 103%; in data set [7], 92.7%.

Take `CCCC(=O)NC(CC(=O)c1cccc(OC)c1)C(=O)O` (stereo not given): the nNOS activity in data set [2] is 101%; in data set [3], 105%; in data set [4] it was 101%; in data set [5], 100%; in data set [6], 99.7%; in data set [7], 99.9%.

On to `CCOC(=O)C(CC(=O)c1cccc(OC)c1)(NC(=O)C1CC1)C(=O)OCC`, for which, in data set [1], the NS result was “Insoluble”.

Take `CCOC(=O)C(CC(=O)c1cccc([N+](=O)[O-])c1)(NC(=O)CC)C(=O)OCC`: the NS entry in data set [1] was “Insoluble”.

Broadly, the pIC50 is −log10 of the IC50, conventionally taken in molar units. Low readings indicate a large IC50, high ones a small IC50.
